High-throughput results as filed in PubChem.
DNA FID counter: compounds displacing fluorescent DNA intercalator, primary screen, artefact control for HCV NS3 helicase inhibitor project, biochemical, FID fluorescence; hit rate 0.17% among 290,000; DNA fluorescent intercalator displacement; inhibition, % at 7.9 µM; in the data active = inhibition above about 37%;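 also: 0% = vehicle and 100% = reference compound; higher means more ethidium bromide displaced from hairpin DNA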
core dimer inh: inhibitors of HCV core protein dimerization, primary screen, biochemical, TR-FRET, high-throughput; inhibition, % at 5 µM; TR-FRET GST/Flag-core106 dimerization, 1536-well; hit rate 0.33% among 300,000;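 active = inhibition above the mean of all tested compounds plus 3 SD, set per screening campaign, cut at about 45% in these data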
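test system = GST/Flag-tagged HCV core106 proteins | probe or stimulus = Eu donor and XL665 acceptor anti-tag antibodies | times = compound-protein-antibody incubation 4 h at 22.5 °C | signal = TR-FRET, excitation 340 nm, emission 617 and 671 nm | measure = percent inhibition of core106 dimerization signal | controls = wells lacking GST-core106 and wells with excess unlabelled core106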
VIM-2 inh: VIM-2 metallo-beta-lactamase inhibitors, primary screen, biochemical, epi-absorbance readout, Pseudomonas aeruginosa enzyme; hit rate 0.89% among 290,000; AID 1527, 2009; inhibition, % at 5.6 µM; purified VIM-2, nitrocefin hydrolysis, epi-absorbance fluorescence;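 active = inhibition above the mean of all tested compounds plus 3 SD, cutoff set per screening run, cut at about 7.5% in these data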;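 also: red hydrolysis product quenches plate fluorescence so inhibitors raise well fluorescence; 0% = enzyme with DMSO and 100% = DMSO without enzyme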
IMP-1 inhibitor: IMP-1 metallo-beta-lactamase inhibitors, primary screen, biochemical, epi-absorbance readout, Pseudomonas aeruginosa enzyme; purified IMP-1, nitrocefin hydrolysis, epi-absorbance fluorescence; metallo-beta-lactamase IMP-1 (Pseudomonas aeruginosa); inhibition, % at 5.6 µM; hit rate 0.45% among 290,000;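 active = inhibition above the mean plus 3 SD of all compounds in the same screening run, cut at about 4.5% in these data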;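 also: 0% = IMP-1 with DMSO and 100% = DMSO wells lacking enzyme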
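System: purified recombinant IMP-1 beta-lactamase. Medium: Zinc- and detergent-supplemented HEPES buffer, pH 7.1. Compound: one 5.6 µM dose […]. Schedule: 15 min preincubation plus 25 min reaction at 25 °C. Technique: Epi-absorbance fluorescence, 480 nm excitation, 530 nm emission.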
* = called active by the depositor; . = no result shown. Compounds with a hit are over-represented: about 1.6% of the library has one in this group of screens.

SMILES	DNA FID counter	core dimer inh	VIM-2 inh	IMP-1 inhibitor
Cc1c(C)c2ccc(O[C@@H]3O[C@H](CO)[C@H](O)[C@H](O)[C@H]3O)c(C)c2oc1=O	-4	.	4	-5
COc1cc(OC)c2c(O)c3c(c(-c4c5c(c(O)c6c(OC)cc(OC)cc46)CO[C@@H](C)[C@H]5O)c2c1)[C@H](O)[C@H](C)OC3	-31	54*	-1	-2
Cc1ccc2c(c1C)NC(C(=O)O)C1CC=CC21 (configuration not stated)	.	71*	.	.
COc1cc(CNC(C)c2ccccc2)c(Br)cc1OCC(N)=O (configuration not stated)	2	-7	-2	0
CN(CC1CCCO1)S(=O)(=O)c1ccc(C(=O)Nc2ccc(S(N)(=O)=O)cc2)cc1 (configuration not stated)	-8	-1	2	4.8*
N=C1SCC(=O)N1/N=C/c1ccccc1	-13	2	-2	-1
CCCNC(=O)c1ccc(N2CCC3(CC2)CC(c2ccccc2)=NO3)c(N)c1	-34	5	3	2
Cc1nc2scc(C)n2c(=O)c1S(=O)(=O)NCc1ccccc1	-2	-3	1	-1
CCOc1ccc(C(C)=O)cc1Cn1nc(C(=O)O)c2ccccc2c1=O	-24	13	9.8*	-3
Cn1c(SCC(=O)NCc2ccco2)nnc1-c1ccccc1	-7	-11	-1	-1
COC(=O)CSc1nc2nc(-c3cccs3)cc(C(F)(F)F)c2c(=O)[nH]1	0	-1	12*	0
Cc1ccc([N+](=O)[O-])cc1NC(=S)NC(=O)C(C)(C)C	8	-2	3	5.1*
C[C@H]1CNC(=O)C(=O)N1C[C@H](Cc1ccc(O)cc1)NC(=O)CC12CC3CC(CC(C3)C1)C2	-2	-8	-2	8.4*
Cc1cc(C2C(C#N)=C(N)SC(N)=C2C#N)c(C)s1	3	51*	-2	-6
O=C(N/N=C/c1ccco1)c1cnccn1	-1	-1	-4	-3
COc1cc(S(=O)(=O)NC(Cc2c[nH]c3ccccc23)C(=O)O)ccc1NC(C)=O (configuration not stated)	2	-4	-1	5.9*
CCc1nc2ccccc2n(CC)c1=O	-3	-1	-4	2
CCc1ccc(NC(=O)c2cnc(N3CCN(c4ccccn4)CC3)c3ccccc23)cc1	-8	15	0	-1
O=C(NN1C(=O)C2C(c3ccccc3)C=CC(c3ccccc3)C2C1=O)c1ccncc1 (configuration not stated)	-24	3	0	12*
Cc1ccc(-c2nnn3c2nc(NCCc2ccc(S(N)(=O)=O)cc2)c2ccccc23)cc1	-7	5	-2	-5
O=C(Oc1ccc2cc(Br)ccc2c1)c1cccnc1	-1	4	-4	-1
N#Cc1ccsc1NC(=O)CSc1ncn[nH]1	0	-2	0	-2
Cc1[nH]c2ccccc2c1C(=O)CSC(=S)N1CCN(C)CC1	2	1	12*	0
O=C(O)CCN1C(=O)C2CCCCC2C1=O (configuration not stated)	-2	-5	-3	-3
COc1ccc(C[C@H]2CN3C(=NC[C@H]3C)N2CCNC(=O)c2ccc(C)c(Br)c2)cc1	40*	-8	-3	-3
SMILES	DNA FID counter	core dimer inh	VIM-2 inh	IMP-1 inhibitor
CCOC(=O)c1cccc2c(=O)c(C(=O)c3ccc(Cl)cc3)c(C(=O)OC)[nH]c12	-9	15	-4	-5
CCOc1ccccc1N(C)S(=O)(=O)c1ccc2c(c1)CCN2C(=O)CCC(=O)O	-34	2	-2	-2
Cc1ccc2oc(=O)n(CC(=O)OC(C)C)c2c1	-1	-2	-2	1
Nc1cccc2c1C(=O)N(C(=O)/C=C/c1cccc(Br)c1)C2=O	-14	.	0	4.8*
CC(C)C1OC2c3cccc4cccc(c34)C2N1c1ccccc1 (configuration not stated)	-1	-2	2	4.6*
CCCN(CCC)CCCNC(=S)Nc1ccc2nc(N3CCN(C)CC3)cc(C)c2c1	44*	0	3	1
S=C(Nc1ccc(Oc2ccccc2)cc1)N1CCOCC1	-10	1	-1	-2
O=C1CCCC2=C1C(c1ccsc1)CC(=O)N2c1ccccc1 (configuration not stated)	-5	3	-4	-7
